Data taken from ChEMBL document CHEMBL1140883, “Synthesis and antitumor activity of novel amsacrine analogs: the critical role of the acridine moiety in determining their biological activity” (Bioorg Med Chem, 2009).
pIC50: −log10 of the molar value. Active and inactive are the calls of the source. No cut-off for these calls is given here.

Key:
MCF7 = assay: Cytotoxicity against human MCF7 cells after 72 hrs by MTT assay; assay type: functional, cell-based; details: MCF7, 72 h
Summary of the method: (§1)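 Cells kept in log phase at 37 °C, 5% CO2, in RPMI-1640 with 10% foetal calf serum. Seeded at 3–8 × 10^4 mL^-1 according to growth rate. Treated 72 h with increasing drug concentrations, final solvent 0.5%. MTT read-out as absorbance at 540 nm, expressed as % of untreated control. IC50 taken from dose–survival curves.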

A-431 = assay: Cytotoxicity against human A431 cells after 72 hrs by MTT assay; assay type: functional, cell-based; details: A-431, 72 h; summary of the method: as §1
A549 = assay: Cytotoxicity against human A549 cells after 72 hrs by MTT assay; assay type: functional, cell-based; details: A549, 72 h
Summary of the method: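 A549 cells kept in log phase at 37 °C, 5% CO2, in F-12 Ham's with 15% foetal calf serum, penicillin 50 units mL^-1 and streptomycin. Seeded at 3–8 × 10^4 mL^-1, then treated 72 h with increasing concentrations, final solvent 0.5%. MTT absorbance at 540 nm as % of untreated control. IC50 taken from dose–survival curves.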

2008 = assay: Cytotoxicity against human 2008 cells after 72 hrs by MTT assay; assay type: functional, cell-based; details: Homo sapiens, 2008, 72 h; summary of the method: as §1
HL-60 = assay: Cytotoxicity against human HL60 cells after 72 hrs by MTT assay; assay type: functional, cell-based; details: HL-60, 72 h; summary of the method: as §1
Salmonidae = assay: Binding affinity to salmon testes DNA assessed as negative dichroic signal by linear dichroism experiment
Summary of the method: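 Flow linear dichroism on salmon testes DNA at 1.5 × 10^-3 M in ETN buffer (10 mM Tris, 10 mM NaCl, 1 mM EDTA, pH 7). DNA orientation by shear gradient at 500–700 rpm. Spectra recorded at 25 °C at [drug]/[DNA] ratios of 0, 0.02, 0.04 and 0.08, each spectrum accumulated four times. DNA concentration from ε260 6600 M^-1 cm^-1.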

| Activity (Salmonidae) | SMILES | pIC50 (MCF7) | pIC50 (A-431) | pIC50 (A549) | pIC50 2008 | pIC50 (HL-60) |
| --- | --- | --- | --- | --- | --- | --- |
| – | O=c1ccc2c(Cl)c3ccccc3nc2o1 | < 4.00 | 4.26 | 4.20 | 4.28 | 4.40 |
| – | COc1ccc2nc3oc(=O)ccc3c(Cl)c2c1 | < 4.00 | 4.01 | < 4.00 | < 4.00 | < 4.00 |
| – | COc1ccc2nc3oc(=O)ccc3c(Nc3ccc(NS(C)(=O)=O)cc3OC)c2c1 | < 4.00 | 4.07 | < 4.00 | < 4.00 | 4.02 |
| – | COc1ccc2c(Cl)c3ccc(=O)oc3nc2c1 | 4.30 | < 4.00 | 4.27 | < 4.00 | 4.22 |
| – | COc1cccc2c(Cl)c3ccc(=O)oc3nc12 | 4.27 | 4.26 | 4.12 | 4.22 | 4.43 |
| Active | COc1cc(NS(C)(=O)=O)ccc1Nc1c2ccccc2nc2ccccc12 [AMSACRINE] | 5.29 | 5.23 | 5.45 | 5.37 | 5.94 |
| – | COc1cc(NS(C)(=O)=O)ccc1Nc1c2ccccc2nc2oc(=O)ccc12 | < 4.00 | < 4.00 | < 4.00 | < 4.00 | < 4.00 |
| – | COc1ccc2c(Nc3ccc(NS(C)(=O)=O)cc3)c3ccc(=O)oc3nc2c1 | < 4.00 | 4.03 | < 4.00 | < 4.00 | < 4.00 |
| – | COc1cc(NS(C)(=O)=O)ccc1Nc1c2ccc(=O)oc2nc2c(OC)cccc12 | < 4.00 | < 4.00 | 4.09 | < 4.00 | < 4.00 |
| – | COc1ccc2nc3oc(=O)ccc3c(Nc3ccc(NS(C)(=O)=O)cc3)c2c1 | 4.22 | 4.25 | < 4.00 | 4.17 | 4.33 |
| – | COc1cccc2c(Nc3ccc(NS(C)(=O)=O)cc3)c3ccc(=O)oc3nc12 | < 4.00 | < 4.00 | < 4.00 | < 4.00 | < 4.00 |
| – | CS(=O)(=O)Nc1ccc(Nc2c3ccccc3nc3oc(=O)ccc23)cc1 | < 4.00 | 4.03 | < 4.00 | < 4.00 | 4.04 |
